Fewer inactive variants are shown than the library holds.

Our source for the yeast fitness values is the RNAGym collection of RNA variant scans (doi:10.1126/science.aae0568).

The labels stand for the following.
B1: tRNA (parent)
chain: GUUCCGUUGGCGUAAUGGUAACGCGUCUCCCUCCUAAGGAGAAGACUGCGGGUUCGAGUCCCGUACGGAACG

The variants in the series derive from B1. Briefly: yeast fitness relative to wild type (ratio to wild type); higher = fitter; tRNA-Arg(CCU), competitive growth, 37 C, YPD. The method in brief:
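A pool of Saccharomyces cerevisiae strains, each with a tRNA-Arg(CCU) gene variant at the native genomic locus, was competed in YPD at 37°C for 24 hours across six parallel replicates. The variants had been chemically synthesised at a 3% per-site mutation rate over 69 sites, and gene amplicons before and after competition were read by 100-nucleotide paired-end sequencing. Darwinian fitness relative to wild type rested on changes in genotype frequencies. Genotypes required ≥ 100 starting reads, and estimates < 0.5 were set to 0.5.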
Take GUUCCGAAGCCGUAAUGGUAACGCGUGUCCCUCGUAAGGAGAGGACUGCGGGUUUGAGUCCCGUACGGAACG: the yeast fitness was at most 0.5.

With GUUCCGCUGGCGUAAUGGUAUCGCGUCUCCCUCCUUCGGAGAAGACUGCGGGUUCGAGUCCCGUACGGAACG, the yeast fitness was at most 0.5.

On to GUUCCGAUGGCGUAAUGGUAACGCGUCUCCCACCUAAGGAGAAGACUGCGGGUUCGAGUCGCGUACGGAACG, for which the yeast fitness was at most 0.5.

Regarding GUUCCGCUGGCGUAGUGGUAACGCGUUUUCCUCCUAAGGAGAAGACUGCGGGUUCGAGUCCCGUACGGAACG, the yeast fitness was at most 0.5.

For GUUCCGCUGGCGUAAUGGUAUCGAGUCUCCCUCCUAAGGAGAAGACUGCGGGUUCGAGUCCUGCACGGAACG, the yeast fitness worked out at 0.661.

Regarding GUUCCGCUGGCGUCAUGAUAACGCGUCUCCCUCCUAAGGAGACGACUGCGGGUUCGUGUCCCAUACGGAACG, the yeast fitness was at most 0.5.

GUUCCGCUGGCGUAAUGGUACCGCGUCUCCCUCGGAAGGAGAACACUGCGGGUUCGAGUCGCGUACGGAACG: the yeast fitness is 0.636.

For GUUCCGCUGGCGUAAUGGUAACGCGUCUCCCUCCUUAGGAGAAGACUGGGGGUUCGAGUCCCGUACGGAACG, the yeast fitness turned out to be 0.744.

For GUUCCGCUGGCGUAAUGGUCACGCGUCUCCCUCCUAAGGAGAAGACUGCGGGUUCGAGUCCCGUACGGAACG, the yeast fitness stood at 0.844.

Turning to GUUCCGAUGGCGUAACGGUAACGCGUCUCCCUCCUAAGGAGAAGACUGCGGGUUCGAGUCCCGUACGGAACG, the yeast fitness worked out at 0.751.

Take GUUCCGCUGGCGUAAUGGUAACGCGUCUCCCUCCUAUGGAGAAGACUGCGGGUUCGAGUCCCGUACGGAACG: the yeast fitness was 0.625.

In the case of GUUCCGAAGGGGUAAUGGUAACGCGUCUCCCUCCUAAGGAGAAGACUGCGGGUUCAAGUCCCGUACGGUACG, the yeast fitness was found to be 0.548.

In the case of GUUCCGAUGGCGUAAUGGUAACGCGUCUCCCUCCUAAGGAGAAGACUGCGGGUUCGAGCCCCGUACGGAACG, the yeast fitness is 0.662.

Take GUUCCGAUGGCGUAAUGGUAACGCGUCUCCCUCCUAAGGAGAAGACUGCGGGUUCGAGACCCGUACGGAACG: the yeast fitness was 0.778.

As for GUUCCGAUGGCGUAACAGUAACGCGUCUCCCUCGUAAGGAGAAGCCUGCGGCUUCGAGUCCCGUACGGAACG, the yeast fitness was at most 0.5.

GUUCCGAAGGCGUAAUGGUAACGCGUCUCCCUCCUAAGGAAAAGACUGCGGGUUCGAGUCCCGUACGGAUCG: the yeast fitness was at most 0.5.

With GUUCCGAUGGCGUAAUGGUAACGCGUCUCCCUCCCAAGGAGGAGACUGCGGGUUCGAGUUCCGUACGGAACG, the yeast fitness was 0.561.

On to GUUCCGCUGGCGUAAUGGUGACGCGUCUCCCUCCUAAGGAGAAGACUGCGGGUUCGAGUCUCGUACGGAACG, for which the yeast fitness was found to be 0.587.

As for GUUCCGAAGGCGUAAUGGUAACGCAUCUCCCUCCUAAGGCGAAGACUGCGGGUUCGAGUUCCGUACGGAACG, the yeast fitness was at most 0.5.

Turning to GUUCCGAUGGCGUAACAGUAACGCGUCUUCAUCCUAAGGAGAAGACUGCGUGUUCGAGUCCCGUAGUGAACG, the yeast fitness is at most 0.5.

GUUCCGAUGGCGUAAUGGAAACGCGUCUCCCUCCUAAGGAGAAGACUGCGGGUUCGAGUCCCGUACGGCACG: the yeast fitness was determined as 0.502.

With GUUCCGCUGGCGUAAUGGUUACGCGUCUCCCUCGUCAGGAGAAGACUGCGGGUUUGAGUCCCGUUCGGAACG, the yeast fitness was at most 0.5.

As to GUUCCGCUGGCGUGAUGGUAACGCGUCUUCUUUCUAAGGAGAAGACUGCGGGUUCGAGUCCCGUACGGAACG, the yeast fitness stood at 0.592.

Regarding GUUCCGAUGGCGGAAUGGUAACGCGUCUCCCUCCUAAGGAGAAGACUGCGGGUUGGAGUCCCGUACGGAACG, the yeast fitness is at most 0.5.

Take GUUCCGCUGGCGUAAUGGUAACGCGUCUCCCUCCUACGGCGAAGUCUGCGGGUUCGCGUCCCGUACGGAACG: the yeast fitness was found to be 0.573.

Take GUUCCGAUGGCGUAAUGGUAACGCGUCUCCCUCCUAAGGAGAAGACUGCGGGAUCGAGUCCCGUACGGAACG: the yeast fitness was at most 0.5.

Consider GUUCCGAUGGCGUAACGGUAUCGCGACUCCCUCCUAAGGAGAAGAUUGCGGGUUCGAGUCCCGUACGGAACG, for which the yeast fitness came out at 0.681.

GUUCCGAAGCCGUAAUGGUAACGCGUGUCCCUCGUAAGGAGGAGACUGCGGGUUUGAGUCCCGUACGGAACG: the yeast fitness is at most 0.5.

Take GUUCCGCUGGCGUGAUGGGAACGCGUCUGCCUCCUAAGGAGAAGACUGAGGCUUCGAGUCCCGUACGGAACG: the yeast fitness is at most 0.5.

For the variant GUUCCGAUGGCGUAAUGGUAACGCGUCUCCCUCCUAAGGAGAAGACUGCGGGAUCGAGUCCCGUCCGGAGCG, the yeast fitness is at most 0.5.

As to GUUCCGAUGGCGUAAUGGGAUCGCGUCUCCCUCCUAAGGAGAAGACUGCGGGUUCGAGUCCCGUACAGAACG, the yeast fitness was at most 0.5.

Take GUUCCGCUGGCGUAAUGGUAACGCGUCUCCCUCCUAGGGAGAAGACUGCGGGUUAGACUCCCGUACGGAACG: the yeast fitness was at most 0.5.

On to GUUCCGCUGGCGUAAUGGUAACGCGUCUCCCUCCUGAGGAGAAGACUGCGGGUUCGAGUCCCGUACGGAACG, for which the yeast fitness was determined as 0.888.

With GUUCCGCUGGCGUAAUGGUACCGCGUCUCCCUCAGAAGGAGAACACUGCGGGUUCGAGUCGCGUACGGAACG, the yeast fitness is at most 0.5.

As for GUUCCGCUGGCGUACUGGUAACGCGUCUCCCUCCUAAGGAGAAGACUGCGGGUUCGAGUCCCGUACGGAACG, the yeast fitness turned out to be 0.639.

For the variant GUUCCGCUGGCGUAAUGGUGACGCGUCUCCCUCCUAAGGUGAAGACUGCGGGUUCGAGUCCCGUACGGAACG, the yeast fitness turned out to be 0.597.

Turning to GUUCCGCUGGCGUCAUGGUAACGCGUCUCCCUCCUAAGGAGAAGACUGCGGGUUCGAGUCCCCUACGGAACG, the yeast fitness amounted to 0.573.

Turning to GUUCCGAUGGCGUAAUGGUAACGCGUCUCCCUCCUAAGGAGAAGACUGCGGGUACGAGUCCCGUACGGAACG, the yeast fitness amounted to 0.506.
